# Measurements from publication PMC5819740 (ACS chemical biology, 2017).
# Like-named read-outs stand apart in the source and are kept apart here.
# Tests used:
# EcDHFR [1] = biological target: T1, EcDHFR (Escherichia coli, UniProt P0ABQ4); test: biochemical; type: biochemical; conditions: for Inhibition of EcDHFR activity in single-concentration initial screen: 1mM inhibitor (Fig 2A legend)
# EcDHFR [2] = biological target: T1, EcDHFR; type: binding; conditions: thermal shift at single concentration of 0.5 mM small molecule, 5μM EcDHFR
# EcDHFR [3] = biological target: T1, EcDHFR; type: biochemical; conditions: lower substrate, global non-linear fits
# EcDHFR A26T/L28R mutant = test: DHFR inhibition assay on drug-resistant double mutant; type: biochemical, Escherichia coli; conditions: A26T/L28R mutant vs wild-type
# Summary of the method: (§1)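 Purified recombinant E. coli DHFR (wild-type, or L28R, A26T/L28R, P21L/L28R mutants) in 100mM HEPES pH 7.3 at ~22 °C with 60 μM NADPH, 50 μM H2F and varied test compound; wild-type enzyme at 16.7nM. Reactions were enzyme-started, and NADPH consumption was followed at 340 nm for 100 s (initial rates, <5% product), corrected for non-enzymatic NADPH loss. Run in duplicate; IC50 fitted to y = 100%/[1+(I/IC50)].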
# EcDHFR P21L/L28R mutant = test: as above; type: biochemical, Escherichia coli; conditions: P21L/L28R mutant vs wild-type
# Summary of the method: as §1
# EcDHFR [4] = biological target: T1, EcDHFR; conditions: cited from earlier work
# EcDHFR L28R mutant = test: DHFR inhibition assay on drug-resistant single mutant; type: biochemical, Escherichia coli; conditions: L28R mutant vs wild-type
# Summary of the method: as §1
# [5] = Insolubility limit in growth assay medium; conditions: 30 °C, aqueous buffer, kinetic from dmso stock
# Escherichia coli = conditions: read-out: estimated IC50 (antibacterial activity); cited from earlier work
# E. coli cultures = test: Rescue of growth by metabolic complement folAmix; type: cell-based; conditions: M9-media supplemented with folAmix; different resveratrol concentrations
# [6] = test system: E. coli strain with chromosomal folA replaced by mutant L28R; conditions: cited from earlier work
# [7] = 60μM NADPH, 50μM H2F, 100mM HEPES pH 7.3, 16.7nM EcDHFR, ± S.E.
# [8] = substrate H2F, saturating NADPH
# T1 sequence (P0ABQ4 whole entry): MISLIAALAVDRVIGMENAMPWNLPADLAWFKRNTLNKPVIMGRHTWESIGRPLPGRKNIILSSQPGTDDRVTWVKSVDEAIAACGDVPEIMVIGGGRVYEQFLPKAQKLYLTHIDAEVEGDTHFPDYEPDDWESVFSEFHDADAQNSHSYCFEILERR
structure (smiles),measurement,setting,value
O=S(=O)(O)c1cc(N=C=S)ccc1C=Cc1ccc(N=C=S)cc1S(=O)(=O)O [DIDS],IC50,EcDHFR [1]; [7],51 ± 1.7 µM
same,Inhibition of EcDHFR activity in single-concentration initial screen,EcDHFR [1],showed inhibition
"O=[N+]([O-])c1ccc(/C=C/c2ccc([N+](=O)[O-])cc2S(=O)(=O)O)c(S(=O)(=O)O)c1 [DNDS, dinitro disulfonic acid]",IC50,EcDHFR [1]; [7],45.3 ± 10.1 µM
same,Inhibition of EcDHFR activity in single-concentration initial screen,EcDHFR [1],showed inhibition
same,ΔTm,EcDHFR [2],1.9 °C
Nc1ccc(C=Cc2ccc(N)cc2S(=O)(=O)O)c(S(=O)(=O)O)c1 [flavonic acid],αKi,EcDHFR [3]; [8],76.25 ± 6.82 µM
same,IC50,EcDHFR [1]; [7],36.7 ± 3.1 µM
same,Inhibition of EcDHFR activity in single-concentration initial screen,EcDHFR [1],showed inhibition
COc1ccc(CC(=O)c2ccc(O)cc2O)cc1 [ononetin],Inhibition Mechanism,EcDHFR [3]; NADPH titrated at saturating H2F,uncompetitive inhibition
same,αKi,EcDHFR [3]; [8],111.2 ± 12.37 µM
same,αKi,"EcDHFR [3]; substrate NADPH, saturating H2F",113.2 ± 13.1 µM
same,IC50 curve compared with wild-type enzyme,EcDHFR A26T/L28R mutant,superimposable
same,IC50 curve compared with wild-type enzyme,EcDHFR P21L/L28R mutant,superimposable
same,Binding to EcDHFR by DSF,EcDHFR [4],showed binding to EcDHFR
same,IC50 curve compared with wild-type enzyme,EcDHFR L28R mutant,superimposable
same,IC50,EcDHFR [1],83.4 ± 1.1 µM
same,Ki,EcDHFR [1],83.4 µM
same,Inhibition of EcDHFR activity in single-concentration initial screen,EcDHFR [1],inhibits the enzyme
Oc1cc(O)cc(/C=C/c2ccc(O)cc2O)c1 [oxyresveratrol],solubility,[5],≤ 250 µM
Oc1ccc(/C=C/c2cc(O)cc(O)c2)cc1 [resveratrol],IC50,Escherichia coli,250 µM
same,αKi,EcDHFR [3]; [8],88.30 ± 6.02 µM
same,IC50 curve compared with wild-type enzyme,EcDHFR A26T/L28R mutant,superimposable
same,IC50 curve compared with wild-type enzyme,EcDHFR P21L/L28R mutant,superimposable
same,Effect of folAmix on growth of inhibited cells,E. coli cultures,fully restores growth
same,solubility,[5],≤ 250 µM
same,IC50 curve compared with wild-type enzyme,EcDHFR L28R mutant,superimposable
same,IC50,EcDHFR [1],95.7 ± 3 µM
same,Ki,EcDHFR [1],95.7 µM
same,Inhibition of EcDHFR activity in single-concentration initial screen,EcDHFR [1],showed inhibition
COc1cc(Cc2cnc(N)nc2N)cc(OC)c1OC [trimethoprim],Increase in resistance conferred by L28R variant,[6],approximately 50 fold
